Measurements as given in ChEMBL document CHEMBL1128216, “Rational design and synthesis of small molecule, non-oligosaccharide selectin inhibitors: (alpha-D-mannopyranosyloxy)biphenyl-substituted carboxylic acids” (J Med Chem, 1995).
pIC50: −log10 of the molar value.

Legend:
L-selectin = target: T1, L-selectin (Mus musculus, UniProt P18337); assay: In vitro inhibitory activity against sialyl Lewis X expressing HL60 cell binding Selectin L; type: cell-based, HL-60
T1 sequence (P18337 whole entry): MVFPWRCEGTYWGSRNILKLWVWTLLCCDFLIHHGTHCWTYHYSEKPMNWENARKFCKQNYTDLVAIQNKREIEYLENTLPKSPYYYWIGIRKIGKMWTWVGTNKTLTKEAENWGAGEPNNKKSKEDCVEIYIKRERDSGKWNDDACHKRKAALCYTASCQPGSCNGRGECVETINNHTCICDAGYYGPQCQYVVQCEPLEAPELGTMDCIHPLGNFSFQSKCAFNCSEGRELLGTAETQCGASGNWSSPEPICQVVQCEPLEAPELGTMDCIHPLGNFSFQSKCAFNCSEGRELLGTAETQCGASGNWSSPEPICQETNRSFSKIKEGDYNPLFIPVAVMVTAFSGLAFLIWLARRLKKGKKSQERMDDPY

P-selectin = target: T2, P-selectin (Homo sapiens, UniProt P16109); assay: In vitro inhibitory activity against sialyl Lewis X expressing HL60 cell binding Selectin P; type: cell-based, HL-60
T2 sequence (P16109 whole entry): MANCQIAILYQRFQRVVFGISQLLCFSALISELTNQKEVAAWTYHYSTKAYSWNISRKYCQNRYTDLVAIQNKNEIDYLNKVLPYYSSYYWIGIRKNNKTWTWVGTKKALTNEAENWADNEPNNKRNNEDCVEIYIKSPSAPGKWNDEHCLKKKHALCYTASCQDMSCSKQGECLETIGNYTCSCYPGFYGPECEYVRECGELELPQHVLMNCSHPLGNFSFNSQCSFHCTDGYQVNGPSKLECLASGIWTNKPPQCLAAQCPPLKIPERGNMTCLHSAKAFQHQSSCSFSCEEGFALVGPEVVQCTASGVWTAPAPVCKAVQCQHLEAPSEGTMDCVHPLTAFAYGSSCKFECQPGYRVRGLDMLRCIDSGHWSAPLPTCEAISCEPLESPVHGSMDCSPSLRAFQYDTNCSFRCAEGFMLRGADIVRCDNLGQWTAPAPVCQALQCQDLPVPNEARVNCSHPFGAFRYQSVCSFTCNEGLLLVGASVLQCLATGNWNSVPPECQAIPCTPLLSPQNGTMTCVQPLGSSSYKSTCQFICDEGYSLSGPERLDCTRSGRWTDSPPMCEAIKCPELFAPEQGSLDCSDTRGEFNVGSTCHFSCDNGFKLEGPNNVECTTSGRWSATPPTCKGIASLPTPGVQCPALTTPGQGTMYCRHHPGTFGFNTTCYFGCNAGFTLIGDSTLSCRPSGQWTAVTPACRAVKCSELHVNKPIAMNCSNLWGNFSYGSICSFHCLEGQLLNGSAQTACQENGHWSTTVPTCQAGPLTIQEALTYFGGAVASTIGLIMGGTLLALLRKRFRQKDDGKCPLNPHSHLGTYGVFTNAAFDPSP

E-selectin = target: T3, E-selectin (Homo sapiens, UniProt P16581); assay: In vitro inhibition of HL60 (human leukemia) cell binding to human recombinant e-selectin.; type: cell-based, HL-60
T3 sequence (P16581 whole entry): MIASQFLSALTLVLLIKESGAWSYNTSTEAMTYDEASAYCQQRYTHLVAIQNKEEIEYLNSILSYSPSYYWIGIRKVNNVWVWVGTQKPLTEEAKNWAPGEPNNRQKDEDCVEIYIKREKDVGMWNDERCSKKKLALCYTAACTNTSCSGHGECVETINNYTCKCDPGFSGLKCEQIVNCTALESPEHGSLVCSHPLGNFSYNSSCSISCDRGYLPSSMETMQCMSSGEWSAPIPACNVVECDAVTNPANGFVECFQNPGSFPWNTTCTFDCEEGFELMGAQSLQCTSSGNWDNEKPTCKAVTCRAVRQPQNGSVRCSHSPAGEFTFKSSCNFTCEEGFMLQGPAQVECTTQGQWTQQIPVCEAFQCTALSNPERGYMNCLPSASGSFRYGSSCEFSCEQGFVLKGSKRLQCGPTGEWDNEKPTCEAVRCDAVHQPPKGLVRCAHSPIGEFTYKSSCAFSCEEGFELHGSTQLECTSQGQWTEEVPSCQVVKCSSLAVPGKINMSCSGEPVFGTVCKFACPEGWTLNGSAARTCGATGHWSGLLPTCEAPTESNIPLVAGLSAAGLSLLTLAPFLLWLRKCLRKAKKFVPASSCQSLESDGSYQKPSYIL
Summary of the method: (§1)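 Human E-selectin (lectin, EGF and two complement repeats) fused to mouse IgG was captured on anti-mouse IgG magnetic beads overnight at 4 °C. Wells were pre-blocked with 3% BSA/PBS. Compound in PBS was mixed with calcein-labelled HL60 cells (10⁷/mL, RPMI 1640 + 10% FCS) and beads (4 × 10⁶/mL) for 10 min at room temperature. Unbound cells were removed magnetically with two PBS washes, and bound cells were lysed in 1% NP40.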

[1] = target: T4, P-selectin (Homo sapiens) (UniProt P16109); assay: In vitro inhibitory activity against sialyl Lewis X expressing HL60 cell binding Selectin P at 10 mM concentration; type: cell-based; details: HL-60
T4 sequence (whole entry): T2 sequence (P16109 whole entry)

[2] = target: T5, L-selectin (Mus musculus) (UniProt P18337); assay: In vitro inhibitory activity against sialyl Lewis X expressing HL60 cell binding to Selectin L at 6 mM concentration; type: cell-based; details: HL-60
T5 sequence (whole entry): T1 sequence (P18337 whole entry)

[3] = target: T6, E-selectin (Homo sapiens) (UniProt P16581); assay: In vitro inhibitory activity against sialyl Lewis X expressing HL60 cell binding to recombinant human E-selectin at 40 mM concentration; type: cell-based; details: HL-60; summary of the method: as §1
T6 sequence (whole entry): T3 sequence (P16581 whole entry)

[4] = target: T4, P-selectin (Homo sapiens); assay: In vitro inhibitory activity against sialyl Lewis X expressing HL60 cell binding Selectin P at 20 mM concentration; type: cell-based; details: HL-60
[5] = target: T5, L-selectin (Mus musculus); assay: In vitro inhibitory activity against sialyl Lewis X expressing HL60 cell binding to Selectin L at 8 mM concentration; type: cell-based; details: HL-60
[6] = target: T6, E-selectin (Homo sapiens); assay: In vitro inhibitory activity against sialyl Lewis X expressing HL60 cell binding to recombinant human E-selectin at 20 mM concentration; type: cell-based; details: HL-60; summary of the method: as §1
[7] = target: T5, L-selectin (Mus musculus); assay: In vitro inhibitory activity against sialyl Lewis X expressing HL60 cell binding to Selectin L at 7 mM concentration; type: cell-based; details: HL-60
[8] = target: T5, L-selectin (Mus musculus); assay: In vitro inhibitory activity against sialyl Lewis X expressing HL60 cell binding Selectin L at 6 mM concentration; type: cell-based; details: HL-60
[9] = target: T6, E-selectin (Homo sapiens); assay: In vitro inhibitory activity against sialyl Lewis X expressing HL60 cell binding to recombinant human E-selectin at 1 mM concentration; type: cell-based; details: HL-60; summary of the method: as §1
[10] = target: T5, L-selectin (Mus musculus); assay: In vitro inhibitory activity against sialyl Lewis X expressing HL60 cell binding to Selectin L at 5 mM concentration; type: cell-based; details: HL-60
[11] = target: T5, L-selectin (Mus musculus); assay: In vitro inhibitory activity against sialyl Lewis X expressing HL60 cell binding Selectin L at 1 mM concentration; type: cell-based; details: HL-60
[12] = target: T4, P-selectin (Homo sapiens); assay: In vitro inhibitory activity against sialyl Lewis X expressing HL60 cell binding Selectin P at 4 mM concentration; type: cell-based; details: HL-60

Compound: O=C(O)Cc1cccc(-c2ccccc2O[C@H]2O[C@H](CO)[C@@H](O)[C@@H](O)[C@@H]2O)c1
- pIC50 (L-selectin): 3.00
- pIC50 (P-selectin): 2.59
- pIC50 (E-selectin): 2.70

Compound: CC(C(=O)O)c1cccc(-c2ccccc2O[C@H]2O[C@H](CO)[C@@H](O)[C@@H](O)[C@@H]2O)c1 (stereo in doubt; 9s) [listing 1 of 2 here]
- inhibition [1]: 30%
- inhibition [2]: 0%

Compound: OC[C@H]1O[C@H](Oc2ccccc2-c2cccc(Cc3nnn[nH]3)c2)[C@@H](O)[C@H](O)[C@@H]1O
- inhibition [3]: 17%

Compound: CCOP(=O)(O)CCCc1cccc(-c2ccccc2O[C@H]2O[C@H](CO)[C@@H](O)[C@@H](O)[C@@H]2O)c1
- pIC50 (P-selectin): 1.91
- pIC50 (E-selectin): 1.46

Compound: Cc1c(OCC(=O)O)cccc1-c1ccccc1O[C@H]1O[C@H](CO)[C@@H](O)[C@@H](O)[C@@H]1O
- inhibition [4]: 0%
- inhibition [5]: 0%
- inhibition [6]: 0%

Compound: O=C(NC(Cc1ccccc1)C(=O)O)c1ccc(-c2ccccc2O[C@H]2O[C@H](CO)[C@@H](O)[C@@H](O)[C@@H]2O)cc1 (some centres undefined)
- pIC50 (E-selectin): 1.94

Compound: CC(C(=O)O)c1cccc(-c2ccccc2O[C@H]2O[C@H](CO)[C@@H](O)[C@@H](O)[C@@H]2O)c1 (stereo in doubt; 9s) [listing 2 of 2 here]
- pIC50 (E-selectin): 1.70

Compound: O=C(O)c1ccc(-c2ccccc2O[C@H]2O[C@H](CO)[C@@H](O)[C@@H](O)[C@@H]2O)cc1
- pIC50 (E-selectin): 1.84
- inhibition [7]: 0%
- inhibition [4]: 0%

Compound: O=C(N[C@H](Cc1ccccc1)C(=O)O)c1cccc(-c2ccccc2O[C@H]2O[C@H](CO)[C@@H](O)[C@@H](O)[C@@H]2O)c1
- inhibition [8]: 0%
- inhibition [4]: 5%
- inhibition [9]: 14%

Compound: CC(C(=O)O)c1cccc(-c2ccccc2O[C@H]2O[C@H](CO)[C@@H](O)[C@@H](O)[C@@H]2O)c1 (stereo in doubt; 9r) [listing 1 of 2 here]
- inhibition [3]: 0%
- inhibition [2]: 40%

Compound: O=C(O)Cc1ccc(-c2ccccc2O[C@H]2O[C@H](CO)[C@@H](O)[C@@H](O)[C@@H]2O)cc1
- pIC50 (E-selectin): 2.59
- inhibition [4]: 0%
- inhibition [2]: 0%

Compound: O=C(N[C@@H](Cc1ccccc1)C(=O)O)c1ccc(-c2ccccc2O[C@H]2O[C@H](CO)[C@@H](O)[C@@H](O)[C@@H]2O)cc1
- pIC50 (E-selectin): 2.42
- inhibition [4]: 0%
- inhibition [10]: 0%

Compound: O=C(O)CCC(NC(=O)c1ccc(-c2ccccc2O[C@H]2O[C@H](CO)[C@@H](O)[C@@H](O)[C@@H]2O)cc1)C(=O)O (some centres undefined)
- inhibition [11]: 0%
- pIC50 (E-selectin): 1.49
- inhibition [12]: 35%

Compound: CC(C(=O)O)c1cccc(-c2ccccc2O[C@H]2O[C@H](CO)[C@@H](O)[C@@H](O)[C@@H]2O)c1 (stereo in doubt; 9r) [listing 2 of 2 here]
- pIC50 (P-selectin): 1.70

Compound: CC(=O)N[C@H]1[C@H]([C@H](O)[C@H](O)CO)O[C@@](O[C@H]2[C@@H](O)[C@@H](CO)O[C@@H](O[C@@H]([C@H](O[C@@H]3O[C@@H](C)[C@@H](O)[C@@H](O)[C@@H]3O)[C@H](C=O)NC(C)=O)[C@H](O)CO)[C@@H]2O)(C(=O)O)C[C@@H]1O [SIALYL LEWIS X]
- pIC50 (L-selectin): 2.70
- pIC50 (P-selectin): 2.70
- pIC50 (E-selectin): 2.52
